Results as given in ChEMBL document CHEMBL1143812, “A novel bis-tetrahydrofuranylurethane-containing nonpeptidic protease inhibitor (PI), GRL-98065, is potent against multiple-PI-resistant human immunodeficiency virus in vitro” (Antimicrob Agents Chemother, 2007).

How the values were obtained:
[1] = tested on: Human immunodeficiency virus 1; test: Antiviral activity against ritonavir-resistant HIV1 in MT4 cells assessed as inhibition of p24 Gag protein expression by MTT assay; format: functional, organism-based; details: Human immunodeficiency virus 1, MT4
How it was run: (§1)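 MT-4 cells (10^5/ml) infected with 100 TCID50s of wild-type or PI-resistant NL4-3 virus and incubated at 37°C with or without graded drug concentrations. On day 7, supernatant p24 Gag was measured by chemiluminescent enzyme immunoassay. […] Assays were run in duplicate or triplicate.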

[2] = tested on: Human immunodeficiency virus 1; test: Antiviral activity against idinavir-resistant HIV1 in MT4 cells assessed as inhibition of p24 Gag protein expression by MTT assay; format: functional, organism-based; details: Human immunodeficiency virus 1, MT4; how it was run: as §1
[3] = tested on: Human immunodeficiency virus 1; test: Antiviral activity against nelfinavir-resistant HIV1 in MT4 cells assessed as inhibition of p24 Gag protein expression by MTT assay; format: functional, organism-based; details: Human immunodeficiency virus 1, MT4; how it was run: as §1
[4] = tested on: Human immunodeficiency virus 1; test: Antiviral activity against atazanavir-resistant HIV1 in MT4 cells assessed as inhibition of p24 Gag protein expression by MTT assay; format: functional, organism-based; details: Human immunodeficiency virus 1, MT4; how it was run: as §1
[5] = tested on: Human immunodeficiency virus 1; test: Antiviral activity against lopinavir-resistant HIV1 in MT4 cells assessed as inhibition of p24 Gag protein expression by MTT assay; format: functional, organism-based; details: Human immunodeficiency virus 1, MT4; how it was run: as §1
[6] = tested on: Human immunodeficiency virus 1; test: Antiviral activity against amprenavir-resistant HIV1 in MT4 cells assessed as inhibition of p24 Gag protein expression by MTT assay; format: functional, organism-based; details: Human immunodeficiency virus 1, MT4; how it was run: as §1
[7] = tested on: Human immunodeficiency virus 1; test: Antiviral activity against HIV1 GRL98065p20 in MT4 cells assessed as inhibition of p24 Gag protein expression by MTT assay; format: functional, organism-based; details: Human immunodeficiency virus 1, MT4; how it was run: as §1
[8] = tested on: Human immunodeficiency virus 1; test: Antiviral activity against HIV1 GRL98065p30 in MT4 cells assessed as inhibition of p24 Gag protein expression by MTT assay; format: functional, organism-based; details: Human immunodeficiency virus 1, MT4; how it was run: as §1
[9] = tested on: Human immunodeficiency virus 1; test: Antiviral activity against HIV1 GRL98065p40 in MT4 cells assessed as inhibition of p24 Gag protein expression by MTT assay; format: functional, organism-based; details: Human immunodeficiency virus 1, MT4; how it was run: as §1
[10] = tested on: Human immunodeficiency virus 1; test: Antiviral activity against wild type HIV1 ERS104prc X4 in phytohemagglutininin-activated PBMCs assessed as inhibition of p24 Gag protein expression by MTT assay; format: functional, organism-based
How it was run: (§2)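 PHA-activated PBMCs (10^6/ml) infected with 50 TCID50s of each isolate and cultured with or without drug in 10-fold serial dilutions. The read-out was supernatant p24 Gag by chemiluminescent enzyme immunoassay. Assays were run in duplicate or triplicate, with one donor per experiment and three donors in total.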

[11] = tested on: Human immunodeficiency virus 1; test: Antiviral activity against HIV1 MDR/TM X4 in phytohemagglutininin-activated PBMCs assessed as inhibition of p24 Gag protein expression by MTT assay; format: functional, organism-based
How it was run: as §2, with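 “immunoassay. […]” for “immunoassay.”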

[12] = tested on: Human immunodeficiency virus 1; test: Antiviral activity against HIV1 MDR/MM R5 in phytohemagglutininin-activated PBMCs assessed as inhibition of p24 Gag protein expression by MTT assay; format: functional, organism-based
How it was run: as §2, with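 “immunoassay. […]” for “immunoassay.”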

[13] = tested on: Human immunodeficiency virus 1; test: Antiviral activity against HIV1 MDR/JSL R5 in phytohemagglutininin-activated PBMCs assessed as inhibition of p24 Gag protein expression by MTT assay; format: functional, organism-based
How it was run: as §2, with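 “immunoassay. […]” for “immunoassay.”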

[14] = tested on: Human immunodeficiency virus 1; test: Antiviral activity against HIV1 MDR/B X4 in phytohemagglutininin-activated PBMCs assessed as inhibition of p24 Gag protein expression by MTT assay; format: functional, organism-based
How it was run: as §2, with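 “immunoassay. […]” for “immunoassay.”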

[15] = tested on: Human immunodeficiency virus 1; test: Antiviral activity against HIV1 MDR/C X4 in phytohemagglutininin-activated PBMCs assessed as inhibition of p24 Gag protein expression by MTT assay; format: functional, organism-based
How it was run: as §2, with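 “immunoassay. […]” for “immunoassay.”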

[16] = tested on: Human immunodeficiency virus 1; test: Antiviral activity against HIV1 MDR/G X4 in phytohemagglutininin-activated PBMCs assessed as inhibition of p24 Gag protein expression by MTT assay; format: functional, organism-based; how it was run: as §2
[17] = tested on: Human immunodeficiency virus 1; test: Antiviral activity against HIV1 92UG029 X4 subtype A in phytohemagglutininin-activated PBMCs assessed as inhibition of p24 Gag protein expression by MTT assay; format: functional, organism-based
How it was run: as §2, with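 “immunoassay. […]” for “immunoassay.”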

[18] = tested on: Human immunodeficiency virus 1; test: Antiviral activity against HIV1 92UG037 subtype A R5 in phytohemagglutininin-activated PBMCs assessed as inhibition of p24 Gag protein expression by MTT assay; format: functional, organism-based
How it was run: as §2, with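 “immunoassay. […]” for “immunoassay.”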

[19] = tested on: Human immunodeficiency virus 1; test: Antiviral activity against HIV1 BaL R5 subtype B in phytohemagglutininin-activated PBMCs assessed as inhibition of p24 Gag protein expression by MTT assay; format: functional, organism-based; how it was run: as §2
[20] = tested on: Human immunodeficiency virus 1; test: Antiviral activity against HIV1 97ZA003 R5 subtype C in phytohemagglutininin-activated PBMCs assessed as inhibition of p24 Gag protein expression by MTT assay; format: functional, organism-based
How it was run: as §2, with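 “immunoassay. […]” for “immunoassay.”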

[21] = tested on: Human immunodeficiency virus 1; test: Antiviral activity against HIV1 92TH019 R5 subtype E in phytohemagglutininin-activated PBMCs assessed as inhibition of p24 Gag protein expression by MTT assay; format: functional, organism-based
How it was run: as §2, with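 “immunoassay. […]” for “immunoassay.”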

[22] = tested on: Human immunodeficiency virus 1; test: Antiviral activity against saquinavir-resistant HIV1 in MT4 cells assessed as inhibition of p24 Gag protein expression by MTT assay; format: functional, organism-based; details: Human immunodeficiency virus 1, MT4; how it was run: as §1
[23] = tested on: Human immunodeficiency virus 1; test: Antiviral activity against HIV1 LAI in MT2 cells assessed as inhibition of p24 Gag protein expression by MTT assay; format: functional, organism-based; details: Human immunodeficiency virus 1, LAI
How it was run: (§3)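 MT-2 cells (2 × 10^4/ml) were infected with 100 TCID50s of the HIV-1LAI, HIV-2EHO or HIV-2ROD strain. They were cultured with serial drug concentrations at 37°C for 7 days. MTT was then added for 4 h at 37°C, formazan was dissolved in acidified isopropanol with 4% Triton X-100, and optical density was read. EC50 is the mean of three independent experiments, each run in duplicate.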

[24] = tested on: Human immunodeficiency virus 2; test: Antiviral activity against HIV2 EHO in MT2 cells assessed as inhibition of p24 Gag protein expression by MTT assay; format: functional, organism-based; details: Human immunodeficiency virus 2, EHO; how it was run: as §3
[25] = tested on: Human immunodeficiency virus 2; test: Antiviral activity against HIV2 ROD in MT2 cells assessed as inhibition of p24 Gag protein expression by MTT assay; format: functional, organism-based; details: Human immunodeficiency virus 2, ROD; how it was run: as §3
[26] = Cytotoxicity against human MT2 cells assessed as inhibition of p24 Gag protein expression by MTT assay; format: cell-based
[27] = tested on: Human immunodeficiency virus 1; test: Antiviral activity against HIV1 NL4-3 in MT4 cells by MTT assay; format: functional, organism-based; details: Human immunodeficiency virus 1, NL4-3, MT4

Row | SMILES | EC50 [1] [nM] | EC50 [2] [nM] | EC50 [3] [nM] | EC50 [4] [nM] | EC50 [5] [nM] | EC50 [6] [nM] | EC50 [7] [nM] | EC50 [8] [nM] | EC50 [9] [nM] | EC50 [10] [nM] | EC50 [11] [nM] | EC50 [12] [nM] | EC50 [13] [nM] | EC50 [14] [nM] | EC50 [15] [nM] | EC50 [22] [nM] | EC50 [23] [nM] | EC50 [24] [nM] | EC50 [25] [nM] | CC50 [26] [nM] | further results
1 | CC(C)(C)NC(=O)[C@@H]1C[C@@H]2CCCC[C@@H]2CN1C[C@@H](O)[C@H](Cc1ccccc1)NC(=O)[C@H](CC(N)=O)NC(=O)c1ccc2ccccc2n1 | 10 | 59 | 24 | 37 | 32 | 31 | 12 | 22 | 32 | 8 | 180 | 140 | 290 | 270 | 35 | > 1000 | 8 | 3 | 4.3 | 16400 | EC50 [16]: 33 nM; EC50 [17]: 4.8 nM; EC50 [18]: 3.2 nM; EC50 [19]: 8.3 nM; EC50 [20]: 6.7 nM; EC50 [21]: 3 nM; EC50 [27]: 7 nM
2 | CC(C)CN(C[C@@H](O)[C@H](Cc1ccccc1)NC(=O)O[C@H]1CCOC1)S(=O)(=O)c1ccc(N)cc1 | 280 | 170 | 60 | 200 | 310 | > 1000 | 58 | 330 | > 1000 | 29 | 300 | 480 | 430 | 360 | – | 330 | 36 | 250 | 570 | > 100000 | EC50 [17]: 46 nM; EC50 [18]: 27 nM; EC50 [20]: 33 nM; EC50 [21]: 21 nM
3 | CC(C)CN(C[C@@H](O)[C@H](Cc1ccccc1)NC(=O)O[C@H]1CO[C@H]2OCC[C@H]21)S(=O)(=O)c1ccc(N)cc1 | 18 | 15 | 3.3 | 3.4 | – | 330 | 21 | 36 | 210 | 3.8 | 4.3 | 16 | 27 | 40 | 9 | 5.8 | 3.9 | 8 | 6.8 | 83100 | EC50 [16]: 7 nM
4 | CC(C)CN(C[C@@H](O)[C@H](Cc1ccccc1)NC(=O)O[C@H]1CO[C@H]2OCC[C@H]21)S(=O)(=O)c1ccc2c(c1)OCO2 | 2.5 | 3.7 | 2.4 | 1.5 | 7.5 | 32 | 3.8 | 8 | 180 | 0.5 | 3.2 | 3.8 | 6 | 3.9 | 2.7 | 6 | 0.5 | 3.2 | 4.5 | 35700 | EC50 [16]: 3.4 nM; EC50 [17]: 0.5 nM; EC50 [18]: 0.4 nM; EC50 [19]: 0.2 nM; EC50 [20]: 0.5 nM; EC50 [21]: 0.3 nM; EC50 [27]: 0.3 nM
